The source made the active and inactive calls. No cut-off for these calls is given here.

Experiment [1] has as its target T1, Ubiquitin carboxyl-terminal hydrolase 2 (Homo sapiens, UniProt O75604).
T1 sequence (O75604 whole entry): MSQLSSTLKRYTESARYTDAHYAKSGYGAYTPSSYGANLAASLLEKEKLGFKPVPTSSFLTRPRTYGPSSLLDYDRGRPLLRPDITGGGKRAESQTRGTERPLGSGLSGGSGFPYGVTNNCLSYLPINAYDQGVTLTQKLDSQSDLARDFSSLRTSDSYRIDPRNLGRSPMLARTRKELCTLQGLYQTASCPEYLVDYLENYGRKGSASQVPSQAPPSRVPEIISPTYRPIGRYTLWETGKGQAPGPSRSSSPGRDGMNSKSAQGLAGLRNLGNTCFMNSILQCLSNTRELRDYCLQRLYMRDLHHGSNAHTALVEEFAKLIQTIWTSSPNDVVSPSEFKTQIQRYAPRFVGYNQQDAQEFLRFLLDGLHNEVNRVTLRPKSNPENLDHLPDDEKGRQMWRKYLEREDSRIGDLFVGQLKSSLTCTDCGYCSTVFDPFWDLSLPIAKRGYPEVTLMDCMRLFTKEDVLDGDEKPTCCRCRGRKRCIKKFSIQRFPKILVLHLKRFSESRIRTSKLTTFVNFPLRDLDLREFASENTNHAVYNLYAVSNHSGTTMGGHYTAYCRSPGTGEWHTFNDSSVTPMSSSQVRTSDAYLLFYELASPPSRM
Put plainly: (§1) Inhibition of human USP2a (258 to 605 residues) expressed in Escherichia coli BL21(DE3) using Ub-AMC as substrate incubated for 30 mins measured at 30 secs interval by fluorescence assay. In outline:
(§2)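 USP2a purified by Ni-chelate, Q-Sepharose flow-through and gel filtration in PBS pH 7.4 with 5 mM DTT. Enzyme at 10 nM in 50 mM Tris/HCl pH 7.5, 1 mM EDTA, 1 mM MgCl2, preincubated 30 min with compound. Ub-AMC 500 nM then added. Fluorescence (ex 355/em 460 nm) read every 30 s. Turbidity checked at 600 nm. Excess wild-type ubiquitin served as positive control. Percent inhibition was fitted to dose-response curves.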

In experiment [2] the target is T2, Ubiquitin carboxyl-terminal hydrolase 2 (Homo sapiens) (UniProt O75604).
T2 sequence (whole entry): T1 sequence (O75604 whole entry)
Put plainly: (§3) Binding affinity to 15N-Gly/Cys/Ser/Trp-labeled human USP2a expressed in Escherichia coli BL21(DE3) assessed as change in chemical shift by NMR method. In outline:
(§4)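 Selectively 15N-Gly/Cys/Ser/Trp-labeled USP2a from gel filtration in PBS pH 7.4 with 5 mM DTT, with 10% D2O added for lock. Ligand stock was 50 mM in d6-DMSO. Titration run in three steps at protein:compound ratios 1:1, 1:5 and 1:15. Binding followed as cross-peak shifts.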

Experiment [3] addresses T2, Ubiquitin carboxyl-terminal hydrolase 2 (Homo sapiens). Described as §1. In outline:
as §2

Experiment [4] shares this target. Put plainly: Inhibition of USP2a in human HCT116 cells assessed as downregulation of cycline D1 expression at 20 uM after 48 hrs by Western blot analysis. In kind it is cell-based. In outline: (§5)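 HCT 116 and MCF-7 cells were exposed to 20 μM compound or an equivalent DMSO portion and cultured for 48 h. Cyclin D1 levels were then assessed by western blot.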
(In general: Immunoblotting shows a protein as a band on a membrane.)

Experiment [5] shares this target. In words: Inhibition of USP2a in human MCF7 cells assessed as downregulation of cycline D1 expression at 20 uM after 48 hrs by Western blot analysis. In kind it is cell-based. The essentials:
as §5

In experiment [6] the target is Ubiquitin carboxyl-terminal hydrolase 7 (Homo sapiens) (UniProt Q93009). In words: Inhibition of human USP7 (208 to 561 residues) catalytic domain expressed in Escherichia coli BL21(DE3) at 10 uM using Ub-AMC as substrate incubated for 30 mins measured at 30 secs interval by fluorescence assay. The essentials: (§6)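 GST-tagged USP7 catalytic domain (208-561) was expressed at 16 °C overnight. Tag removed with PreScission protease, then purified by Q-Sepharose, Mono Q and gel filtration in 50 mM Tris/HCl, 150 mM NaCl, 2 mM DTT. Activity measured by Ub-AMC hydrolysis (500 nM substrate, ex 355/em 460 nm, 30 s reads) after 30 min preincubation with compound. Values are mean ± SD.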

The target in experiment [7] is T2, Ubiquitin carboxyl-terminal hydrolase 2 (Homo sapiens). Put plainly: Inhibition of human USP2a (258 to 605 residues) expressed in Escherichia coli BL21(DE3) at 2000 uM using Ub-AMC as substrate incubated for 30 mins measured at 30 secs interval by fluorescence assay. In outline:
as §2

For experiment [8], the target named is Ubiquitin carboxyl-terminal hydrolase 7 (Homo sapiens) (UniProt Q93009). In words: Inhibition of human USP7 (208 to 561 residues) catalytic domain expressed in Escherichia coli BL21(DE3) at 10 to 2000 uM using Ub-AMC as substrate incubated for 30 mins measured at 30 secs interval by fluorescence assay. The essentials:
as §6

The target in experiment [9] is T1, Ubiquitin carboxyl-terminal hydrolase 2. The description is as §3. The essentials:
as §4

Ubiquitin carboxyl-terminal hydrolase 7 (Homo sapiens), sequence (Q93009 whole entry, looked up, the tested form may be a part): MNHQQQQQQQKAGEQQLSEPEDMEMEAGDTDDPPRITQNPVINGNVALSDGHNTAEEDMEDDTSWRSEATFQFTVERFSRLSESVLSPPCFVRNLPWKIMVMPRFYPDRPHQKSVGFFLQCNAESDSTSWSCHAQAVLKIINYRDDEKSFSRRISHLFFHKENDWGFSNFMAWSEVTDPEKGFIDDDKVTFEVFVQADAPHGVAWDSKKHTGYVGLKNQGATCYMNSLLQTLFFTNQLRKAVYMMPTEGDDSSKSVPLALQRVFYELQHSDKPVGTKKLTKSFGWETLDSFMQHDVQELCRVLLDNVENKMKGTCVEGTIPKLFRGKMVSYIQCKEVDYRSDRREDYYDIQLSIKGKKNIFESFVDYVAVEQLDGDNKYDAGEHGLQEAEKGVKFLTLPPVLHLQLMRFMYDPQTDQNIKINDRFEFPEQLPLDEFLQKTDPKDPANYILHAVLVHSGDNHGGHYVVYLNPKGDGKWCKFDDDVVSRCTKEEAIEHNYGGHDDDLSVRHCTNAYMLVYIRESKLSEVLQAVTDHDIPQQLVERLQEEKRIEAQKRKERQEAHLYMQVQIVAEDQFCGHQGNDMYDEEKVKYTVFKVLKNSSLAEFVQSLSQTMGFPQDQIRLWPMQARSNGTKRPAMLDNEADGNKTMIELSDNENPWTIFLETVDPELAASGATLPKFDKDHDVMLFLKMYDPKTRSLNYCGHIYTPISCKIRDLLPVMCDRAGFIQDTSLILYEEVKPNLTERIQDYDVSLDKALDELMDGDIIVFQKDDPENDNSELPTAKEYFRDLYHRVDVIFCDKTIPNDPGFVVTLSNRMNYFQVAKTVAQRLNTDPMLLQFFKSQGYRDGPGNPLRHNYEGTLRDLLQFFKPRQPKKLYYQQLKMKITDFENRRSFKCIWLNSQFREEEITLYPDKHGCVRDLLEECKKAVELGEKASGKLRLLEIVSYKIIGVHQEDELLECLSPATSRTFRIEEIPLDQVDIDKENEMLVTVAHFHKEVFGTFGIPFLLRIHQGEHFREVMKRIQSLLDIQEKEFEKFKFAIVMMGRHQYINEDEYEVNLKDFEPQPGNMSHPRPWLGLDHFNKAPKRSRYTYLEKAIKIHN

By IC50 is commonly meant the concentration needed to halve the response being measured. Take `CN1CCOc2cc(C#N)ccc21`: the IC50 result in [1] is reported as “Not Active”. On to `COc1ccc2c(c1)CCCC2=O`, for which the outcome in [2] was inactive. `Cc1cc(C#N)cc(C)c1O`: in experiment [1] (read-out: IC50), the IC50 was greater than 5000 µM. As for `CC(C)(C)OC(=O)CNC(=O)c1cc(-c2cccs2)on1`, in experiment [1], the IC50 result is listed as “Not Active”. The same measure, in the same setting: the same measure for `O=C(OCc1cc(-c2cccs2)on1)c1ccc(S(=O)(=O)N2CCOCC2)cc1`: “Not Active”.

As for `O=C(O)COCc1cc(-c2cccs2)on1`, the IC50 entry in [1] is recorded as “Not Active”. For the molecule `Nc1ccc(-c2cnco2)cc1`, in experiment [2], the result was inactive. In the case of `Cc1c(CO)cnn1-c1ccccc1`, the IC50 result in experiment [1] was “Not Active”.

As for `NC(=O)c1c(NC(=O)COCc2cc(-c3cccs3)on2)sc2c1CCCC2`, the inhibition result in [3] is “Dose-dependent effect”. Besides, the IC50 in experiment [1] (read-out: IC50) was found to be 3.3 µM. The inhibition result in experiment [4] and in experiment [5] was “Active” throughout. Besides, in experiment [6], the inhibition result was “inactive”. `CCCn1nc(C(=O)OCc2cc(-c3cccs3)on2)c2ccccc2c1=O`: the concentration for half-maximal inhibition (IC50) in experiment [1] (read-out: IC50) is greater than 100 µM. With `Nc1cc(-c2ccccc2)n[nH]1`, in [1] (read-out: IC50), the IC50 is greater than 5000 µM. Also, the outcome in experiment [2] was inactive. Regarding `NCc1ccc(-c2csnn2)cc1`, the IC50 in experiment [1] (read-out: IC50) was greater than 5000 µM.

In the case of `COc1ccc(N2CC(C(=O)OCc3cc(-c4cccs4)on3)CC2=O)cc1` (stereo unspecified), in experiment [1], the IC50 entry is recorded as “Not Active”. With `CSc1nnc(-n2cccc2)s1`, the result in experiment [2] was inactive. On the same count and under the same terms, in the case of `COC(=O)c1ccc2cc[nH]c2c1` it was “inactive”. Take `CC(Oc1ccc(C#N)cc1)C(=O)OCc1cc(-c2cccs2)on1` (stereo unspecified): the half-maximal inhibitory concentration (IC50) in experiment [1] (read-out: IC50) was greater than 50 µM. Regarding `Cl.NCc1ccc(Cc2cccs2)cc1`, the half-inhibitory concentration (IC50) result in [1] is reported as “Not Active”. For orientation: Kd means the equilibrium constant for the complex coming apart. As to `OCc1cc(-c2cccs2)on1`, the IC50 in experiment [1] (read-out: IC50) was 1300 µM. The inhibition result in [7] is “Active”. Besides, the inhibition result in experiment [8], in [4] and in experiment [5] was “inactive” each time. Further, the dissociation constant (Kd) in [9] turned out to be 900 µM. Turning to `O=C(O)c1cc(-c2cccs2)on1`, the half-inhibitory concentration (IC50) result in [1] is “Not Active”. As for `O=C(O)CNC(=O)c1cc(-c2cccs2)on1`, the IC50 result in [1] is “Not Active”.

Take `NC(=O)c1c(N)sc2c1CCCC2`: the IC50 in [1] (read-out: IC50) came out at 8.7 µM.

For the origin of these results see ChEMBL document CHEMBL4196080, “Identification of small-molecule inhibitors of USP2a” (Eur J Med Chem, 2018).
